Data: ChEMBL document CHEMBL1154414, “In vitro and in vivo activities of T-705 against arenavirus and bunyavirus infections” (Antimicrob Agents Chemother, 2007)
Active and inactive are the calls of the source. The calls are words filed in the database; no cut-off is given here.

Assays:
Punta Toro virus [1] = test: Antiviral activity against 500 PFU Punta Toro virus Adames infected C57BL/6 mouse assessed as animals with detectable virus level in serum at 30 mg/kg, po twice daily administered 4 hrs before viral challenge measured on day 3 of viral infection; format: functional
Procedure, shortened: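 T-705 was suspended in 0.4% carboxymethylcellulose and given by oral gavage twice daily. Mice were infected subcutaneously with PTV. Five mice per group (10 placebo) were sacrificed on day 3 or 4. Liver homogenate or serum was serially diluted onto triplicate LLC-MK2 monolayers, and CPE was read at 6–8 days. The detection limit was 2.8 log10 CCID50 per 0.1 g liver or 0.1 ml serum.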

Punta Toro virus [2] = test: Antiviral activity against 500 PFU Punta Toro virus Adames infected C57BL/6 mouse assessed as mean serum ALT levels at 30 mg/kg, po twice daily administered 4 hrs before viral challenge measured on day 3 of viral infection; format: functional
Procedure, shortened: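 C57BL/6 mice received subcutaneous PTV, then oral gavage twice daily for 5–7 days. T-705 was given in 0.4% CMC and ribavirin in saline. Five mice per group (10 placebo) were killed on day 3 or 4, and serum was collected. ALT activity was measured by kinetic assay. Three sham-infected mice set baselines.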

Punta Toro virus [3] = test: Antiviral activity against 500 PFU Punta Toro virus Adames infected C57BL/6 mouse assessed as mean serum ALT levels at 10 mg/kg, po twice daily administered 4 hrs before viral challenge measured on day 3 of viral infection; format: functional
Procedure, shortened: (§1)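 Subcutaneous PTV infection was followed by oral gavage twice daily with drug suspended in 0.4% CMC. Serum was collected from 5 sacrificed mice per group (10 placebo) on day 3 or 4. ALT activity was measured by kinetic assay, and sham-infected mice set the baselines.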

Punta Toro virus [4] = test: Antiviral activity against 500 PFU Punta Toro virus Adames infected C57BL/6 mouse assessed as protection against viral infection at 10 mg/kg, po twice daily for 5 to 7 days twice daily administered 4 hrs before viral challenge; format: functional
Procedure, shortened: (§2)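 PTV was inoculated subcutaneously into mice in groups of 15 (25–30 placebo). Dosing was by oral gavage twice daily for 5–7 days, with T-705 suspended in 0.4% CMC and ribavirin in saline. Remaining animals were observed 21–28 days for survival and day of death. Test doses had first been checked for tolerance in uninfected animals.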

Punta Toro virus [5] = test: Antiviral activity against 500 PFU Punta Toro virus Adames infected C57BL/6 mouse assessed as survival at 100 mg/kg, po twice daily for 5 days administered 4 hrs before viral challenge; format: functional, organism-based; design: dose 100 mg/kg; procedure, shortened: as §2
Punta Toro virus [6] = test: Antiviral activity against 500 PFU Punta Toro virus Adames infected C57BL/6 mouse assessed as survival at 25 mg/kg, po twice daily for 5 days administered 4 hrs before viral challenge; format: functional, organism-based; design: dose 25 mg/kg; procedure, shortened: as §2
Punta Toro virus [7] = test: Antiviral activity against 500 PFU Punta Toro virus Adames infected C57BL/6 mouse assessed as survival at 75 mg/kg, po twice daily for 5 days administered 4 hrs before viral challenge; format: functional, organism-based; design: dose 75 mg/kg; procedure, shortened: as §2
Punta Toro virus [8] = test: Antiviral activity against 500 PFU Punta Toro virus Adames infected C57BL/6 mouse assessed as mean viral titer per 0.1 mL of serum at 10 mg/kg, po twice daily administered 4 hrs before viral challenge measured on day 3 of viral infection; format: functional
Procedure, shortened: (§3)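 Mice were infected subcutaneously with PTV and dosed by oral gavage twice daily; 5 per group (10 placebo) were killed on day 3 or 4. Liver homogenate or serum was serially diluted onto triplicate LLC-MK2 monolayers, and CPE was read 6–8 days later. 50% endpoints gave log10 CCID50 per 0.1 g liver or 0.1 ml serum. Detection range was 2.8–9.5; undetectable samples were assigned <2.8.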

Punta Toro virus [9] = test: Antiviral activity against 500 PFU Punta Toro virus Adames infected C57BL/6 mouse assessed as mean viral titer per 0.1 mL of serum at 5 mg/kg, po twice daily administered 4 hrs before viral challenge measured on day 3 of viral infection; format: functional; procedure, shortened: as §3
Punta Toro virus [10] = test: Antiviral activity against 500 PFU Punta Toro virus Adames infected C57BL/6 mouse assessed as mean day of death at 25 mg/kg, po twice daily for 5 days administered 4 hrs before viral challenge; format: functional
Procedure, shortened: (§4)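 Groups of 15 mice (25–30 placebo) were inoculated subcutaneously with PTV. Drug in 0.4% carboxymethylcellulose was given by oral gavage twice daily.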

Punta Toro virus [11] = test: Antiviral activity against 500 PFU Punta Toro virus Adames infected C57BL/6 mouse assessed as mean day of death at 75 mg/kg, po twice daily for 5 days administered 4 hrs before viral challenge; format: functional; procedure, shortened: as §4
Punta Toro virus [12] = test: Antiviral activity against 500 PFU Punta Toro virus Adames infected C57BL/6 mouse assessed as mean viral titer per 0.1 g of liver at 50 mg/kg, po administered 4 hrs before viral challenge measured on day 4 of viral infection; format: functional; procedure, shortened: as §3
Punta Toro virus [13] = test: Antiviral activity against 500 PFU Punta Toro virus Adames infected C57BL/6 mouse assessed as mean viral titer per 0.1 g of liver at 75 mg/kg, po administered 4 hrs before viral challenge measured on day 4 of viral infection; format: functional; procedure, shortened: as §3
Enterovirus = test: Antiviral activity against Rhinovirus; format: functional, organism-based
Pichinde virus [14] = test: Antiviral activity against Pichinde virus An 4763 assessed as reduction of 1 log10 unit viral titer yields after 7 to 8 days; format: functional
Pichinde virus [15] = test: Antiviral activity against Pichinde virus An 4763 infected Syrian golden hamster assessed as mean day of death at 30 mg/kg, po twice daily for 7 days administered 4 hrs before viral-challenge; format: functional
Pichinde virus [16] = test: Antiviral activity against Pichinde virus An 4763 infected Syrian golden hamster assessed as mean day of death at 15 mg/kg, po twice daily for 7 days administered 4 hrs before viral-challenge; format: functional
Pichinde virus [17] = test: Antiviral activity against Pichinde virus An 4763 infected Syrian golden hamster assessed as animals with detectable virus level in liver at 60 mg/kg, po twice daily for 7 days administered 4 hrs before viral-challenge measured on day 7 of viral infection; format: functional
Pichinde virus [18] = test: Antiviral activity against Pichinde virus An 4763 infected Syrian golden hamster assessed as animals with detectable virus level in liver at 15 mg/kg, po twice daily for 7 days administered 4 hrs before viral-challenge measured on day 7 of viral infection; format: functional
Pichinde virus [19] = test: Antiviral activity against Pichinde virus An 4763 infected Syrian golden hamster assessed as mean viral titer per 0.1 mL of serum at 60 mg/kg, po twice daily for 7 days administered 4 hrs before viral-challenge measured on day 7 of viral infection; format: functional
Pichinde virus [20] = test: Antiviral activity against Pichinde virus An 4763 infected Syrian golden hamster assessed as animals with detectable virus level in serum at 60 mg/kg, po twice daily for 7 days administered 4 hrs before viral-challenge measured on day 7 of viral infection; format: functional
Punta Toro virus [21] = test: Antiviral activity against 500 PFU Punta Toro virus Adames infected C57BL/6 mouse assessed as mean serum ALT levels at 200 mg/kg, po twice daily administered 4 hrs before viral challenge measured on day 4 of viral infection; format: functional; procedure, shortened: as §1
Punta Toro virus [22] = test: Antiviral activity against 500 PFU Punta Toro virus Adames infected C57BL/6 mouse assessed as mean day of death at 30 mg/kg, po twice daily for 5 days administered 4 hrs before viral challenge; format: functional; procedure, shortened: as §4
[23] = Cytotoxicity against african green monkey Vero cells after 7 to 8 days by neutral-red dye uptake assay; format: cell-based; details: chlorocebus sabaeus
Procedure, shortened: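 Subconfluent (50-70%) Vero cells received half-log drug dilutions without virus and were held at 37°C, 5% CO2 for 7-8 days. Cells were stained with 0.034% neutral red for 2 h, and the dye was extracted 30 min in ethanol with Sorenson's citrate buffer. Absorbance was read at 540 nm as % of untreated controls. CC50 was derived by regression.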

## NC(=O)c1nc(F)cnc1O [FAVIPIRAVIR]
Punta Toro virus [1]
  Activity: 80%
Punta Toro virus [2]
  Activity: 9 IU/L
Punta Toro virus [3]
  Activity: 501 IU/L
Punta Toro virus [4]
  Activity: 90%
Punta Toro virus [5]
  Activity: Active
Punta Toro virus [6]
  Activity: Active
Punta Toro virus [7]
  Activity: Active
Punta Toro virus [8]
  log10CCID50: 6.2
Punta Toro virus [9]
  log10CCID50: 7.2
Punta Toro virus [10]
  Activity: >21 days
Punta Toro virus [11]
  Activity: >21 days
Punta Toro virus [12]
  log10CCID50: <2.8
Punta Toro virus [13]
  log10CCID50: <2.8
Enterovirus
  EC50: 146 µM
Pichinde virus [14]
  EC90: 19 µM
Pichinde virus [15]
  Activity: 12.5 days
Pichinde virus [16]
  Activity: 11.1 days
Pichinde virus [17]
  Activity: 0%
Pichinde virus [18]
  Activity: 100%
Pichinde virus [19]
  log10CCID50: <2.8
Pichinde virus [20]
  Activity: 0%
Punta Toro virus [21]
  Activity: 37 IU/L
Punta Toro virus [22]
  Activity: >21 days

## NC(=O)c1ncn([C@@H]2O[C@H](CO)[C@@H](O)[C@H]2O)n1 [RIBAVIRIN]
[23]
  CC50: 156 µM
